Screening data: PubChem BioAssay, The Scripps Research Institute Molecular Screening Center
OX1R antag-1: antagonists of human orexin 1 receptor (OX1R); OX1R-expressing cells, FRET antagonist read-out; hit rate 1.8% among 330,000; AID 485270, 2010; inhibition, % at 6.6 µM; Orexin/Hypocretin receptor type 1 (Homo sapiens), O43613; in the data active = inhibition mostly above about 38%, no sharp cut-off; inactive = mostly below about 40%;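 also: 0% = agonist challenge alone and 100% = reference antagonist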
Target sequence (O43613 whole entry, looked up): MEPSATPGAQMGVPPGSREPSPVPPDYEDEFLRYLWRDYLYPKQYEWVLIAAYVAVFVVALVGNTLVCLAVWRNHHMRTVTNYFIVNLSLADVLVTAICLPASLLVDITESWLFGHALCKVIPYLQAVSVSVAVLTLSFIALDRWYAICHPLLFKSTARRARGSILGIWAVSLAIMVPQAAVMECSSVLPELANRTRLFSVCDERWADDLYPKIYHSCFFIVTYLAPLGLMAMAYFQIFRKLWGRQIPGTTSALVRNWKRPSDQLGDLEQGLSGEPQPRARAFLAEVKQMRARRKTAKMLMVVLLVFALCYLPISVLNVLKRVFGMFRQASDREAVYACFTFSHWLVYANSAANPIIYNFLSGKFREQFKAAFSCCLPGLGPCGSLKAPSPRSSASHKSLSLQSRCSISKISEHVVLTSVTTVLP
TAAR1 ag: human TAAR1 agonists, primary screen, Fluo-8 calcium fluorescence, CHO RD-HGA16 cells | Trace amine-associated receptor 1 (Homo sapiens), Q96RJ0 | vehicle wells 0%, saturating PEA agonist 100% | activation, % at 3 µM | hit rate 0.99% among 360,000 | AID 624467, 2012;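 active = activation above the mean activation of all test compounds in the run plus 3 SD, cut at about 38% in these data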
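Test system: RD-HGA16 (CHO) cells co-expressing Gα16 and hTAAR1 / Benchmarks: DMSO vehicle as 0%, PEA at EC100 as 100% / Repeats: no replicates (n 1) / Measure: % activation from peak over basal fluorescence ratio, DMSO-to-PEA scaled / Timing: 17-24 h plating, Fluo-8 75 min 37 °C, 30 min RT / Technique: kinetic Fluo-8 calcium fluorescence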
TAAR1 antagonist: human TAAR1 antagonists, primary screen, Fluo-8 calcium fluorescence, CHO RD-HGA16 cells | inhibition, % at 3 µM | hit rate 1.5% among 360,000 | antagonist;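 active = inhibition above a per-plate cutoff, the mean inhibition of test compounds on that plate plus 3 SD, cut at about 49% in these data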;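 also: 0% = DMSO plus EC80 beta-PEA response and 100% = DMSO alone without agonist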
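System: RD-HGA16 CHO cells with stable hTAAR1 and Gα16 | Probe or stimulus: EC80 β-phenethylamine stimulus | Dosing: 3 µM, single point | Times: Dye loading 75 min at 37 °C, then 30 min room temperature | Measured by: Fluo-8 calcium-sensitive fluorescence | Read-out basis: % inhibition of agonist calcium response | Replicates: n of 1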
OX1R antag-2: OX1R (HCRTR1) antagonists, primary screen, fluorescence, CHO/OX1R cells, Fluo-8 calcium, orexin A. Orexin/Hypocretin receptor type 1 (Homo sapiens), O43613. Fluo-8 calcium fluorescence. inhibition, % at 5 µM. hit rate 0.43% among 330,000. AID 434989, 2010;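 active = inhibition above its plate's threshold, mean inhibition of all tested compounds on the plate plus 3 SD, cut at about 37% in these data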;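 also: 0% = orexin A challenge wells and 100% = SB-334867-A antagonist wells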
GalR3 antagonist: GalR3 antagonists in HEK293 cells, primary screen, cell-based, fluorescence readout | inhibition, % at 3 µM | AID 651719, 2012 | Galanin receptor type 3 (Homo sapiens), O60755 | hit rate 0.44% among 360,000 | HEK293 GalR3-CNG cAMP membrane potential fluorescence; galR3 body fused to GalR1 C-terminus;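 active = inhibition above the screen-wide average plus 3 SD, cut at about 13% in these data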;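 also: forskolin and galanin both at EC90 stimulate the cells; cAMP rise reported by CNG channel membrane potential dye signal; 0% = forskolin plus galanin with DMSO and 100% = forskolin alone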
CHO parental Ca: ATP-evoked calcium signal inhibitors, parental CHO, primary screen, counter-screen for OX1R antagonist project, cell-based, fluorescence, Fluo-8 calcium dye | parental CHO-K1, ATP-induced calcium, Fluo-8 fluorescence | AID 463079, 2010 | inhibition, % at 5.6 µM | hit rate 0.63% among 330,000;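 active = inhibition above that plate's mean sample inhibition plus 3 SD, cut at about 26% in these data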;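 also: 0% = ATP-challenged DMSO wells and 100% = DMSO wells without ATP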
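Measured by: calcium-sensitive Fluo-8 fluorescence / Test system: CHO parental line / Controls: ATP-challenged DMSO wells low, unchallenged DMSO wells high / Measure: % inhibition / Compound: single nominal dose of 5.6 µM per compound / Replicates: single well per compound, no replicates / Reagent: ATP as calcium-mobilizing challenge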
* marks the source's active call; other numbers are inactive results; / = no result shown. Hits are enriched below; roughly 4.3% of the tested compounds scored in any of these assays.

SMILES	OX1R antag-1	TAAR1 ag	TAAR1 antagonist	OX1R antag-2	GalR3 antagonist	CHO parental Ca
CC(C)(C)c1ccc(C(=O)N2CCC2(C)C(=O)Nc2cccc3ccccc23)cc1 (stereo not drawn)	/	4	4	/	-9	/
COc1ccc(SC[C@H](C)CN2CC[C@H](NC(=O)OCc3ccccc3)CCC2=O)cc1	12	13	10	15	-4	-3
COc1cccc(C(O)c2ncc(-c3cccc(F)c3)[nH]2)c1 (stereo not drawn)	/	1	-25	/	3	/
Cc1cc(N2CCNC[C@@H]2C)ccc1N1CCN(Cc2ccccc2)[C@@H](C)C1	/	12	-4	/	-1	/
Cc1ccc(-c2cc3c(nn2)-c2ccccc2C3=O)cc1	44*	2	4	-31	2	-18
c1ccc(-c2nc(-c3cccnc3)n[nH]2)cc1	20	2	8	0	-5	-7
CCc1cc2c(nc1CC)CCCN2S(=O)(=O)c1cccs1	/	-1	-32	/	-4	/
C=CCN(CC=C)S(=O)(=O)c1ccc(NC(=S)NC(=O)/C=C/c2ccc(C)cc2)cc1	16	1	-7	-7	-3	36*
Cc1ccc(C(c2sc3ncnn3c2O)N2CCCCC2)cc1 (stereo not drawn)	10	-1	-16	-17	/	-9
O=C1NC[C@H](CCCCN2C[C@H](Cc3ccc(O)cc3)N(CCc3ccccc3)C(=O)C2=O)N(Cc2ccccc2)C1=O	/	2	-9	/	-7	/
CCN1CCN(Cc2nc3ccc([N+](=O)[O-])cc3c(=O)n2-c2ccc(OC)cc2OC)CC1	34*	0	-15	1	-8	-15
Nc1nnc(SCC(=O)NNC(=O)c2ccc([N+](=O)[O-])cc2)s1	36*	3	-19	1	-4	-2
CCN(CC)C(=O)Cn1cc(C(=O)C(=O)NCCc2c[nH]c3ccccc23)c2ccccc21	46*	4	9	6	-6	-6
COc1ccc2[nH]c3c(c2c1)CCn1c-3nc2ccccc2c1=O	47*	/	/	9	/	-7
C/C(=N\Nc1ccc([N+](=O)[O-])cc1)c1cc2ccccc2o1	55*	3	45	55*	-2	41*
COc1ccc(N2C(=NC(=O)C3CC3)SC3CS(=O)(=O)CC32)cc1Cl (stereo not drawn)	12	2	-4	-16	-6	-12
O=C(CSC(=S)N1CCOCC1)c1cc2ccccc2oc1=O	8	/	/	-24	/	-11
Nc1nc(-c2ccccc2)nc2sc3c(c12)CCCC3	68*	2	-11	6	-1	-9
Cc1nc(N2CCCCC2)[nH]c(=O)c1CN(C)N=O	/	4	-23	/	1	/
COc1ccc(CCN2CC(C(=O)NCCc3ncccc3C)CCC2=O)cc1 (stereo not drawn)	/	1	-1	/	-6	/
Nc1ccccc1O	32*	/	/	-7	/	-16
Cc1cc(/C=N/NC(=O)c2cc3ccccc3o2)c(C)n1C	34	11	54*	-18	-6	-12
CC1(c2ccc3c(c2)OCCCO3)NC(=O)N(CC(=O)Nc2cccc(C#N)c2)C1=O (stereo not drawn)	8	4	-5	-24	-7	-21
O=C(N[C@H]1C/C=C\C[C@H](CC(=O)N(CCO)Cc2ccccc2)C(=O)N[C@H](Cc2c[nH]c3ccccc23)COC1=O)OCC1c2ccccc2-c2ccccc21	12	0	15	-3	-3	3
CC(=O)Nc1cc(-c2cccc(F)c2)cn2c(-c3ccc(F)cc3)cnc12	/	5	56*	/	-3	/
SMILES	OX1R antag-1	TAAR1 ag	TAAR1 antagonist	OX1R antag-2	GalR3 antagonist	CHO parental Ca
COC(=O)c1cc2c(c3c4cc(C)ccc4n(S(=O)(=O)c4ccc(OC)cc4)c13)C(=O)N(Cc1ccccc1)C2	/	0	-14	/	-5	/
O=C(CNC(=O)c1ccc(Cl)cc1Cl)OCCOc1ccccc1F	5	-2	-22	-27	-1	-24
CCOc1ccc(-c2[nH]ncc2Oc2ccccc2OCC)c(O)c1	7	17	49*	4	-1	3
O=C1c2ccccc2C(c2nnnn2C2CCCCC2)N1CCc1ccc(O)cc1 (stereo not drawn)	/	3	11	/	-4	/
C[C@@H]1CN([C@H](C)CO)C(=O)CCCn2nncc2CO[C@H]1CN(C)C	/	1	2	/	-5	/
c1ccc2c(c1)oc1c(Nc3ccc4c(c3)OCCO4)ncnc12	72*	9	14	-3	-6	-33
NC(=O)c1nsc(C(=O)N(c2ccccc2)C(C(=O)NC2CCCC2)c2ccncc2)c1N (stereo not drawn)	9	0	-24	-26	-8	-12
CCc1cc[n+](-c2nc3ccccc3nc2C(=C=[N-])C#N)cc1	74*	8	7	-14	-3	-2
Cc1ccc2c(Cl)c(C)c(N3CCOCC3)nc2n1	/	0	0	/	-12	/
O=C(N[C@@H](Cc1cccnc1)C(=O)N1CCC[C@H]1C(=O)NCc1ccccc1)c1ccc(Cl)cc1Cl	/	2	-26	/	-3	/
CC(=O)c1ccc(NC(=O)COC(=O)c2c3c(nc4ccccc24)/C(=C\c2cccs2)CCC3)cc1	26	8	58*	-3	-3	8
CCCc1ccc(C(C)NC(=S)NCc2ccc(F)cc2)cc1 (stereo not drawn)	10	58*	70*	25	0	33*
COc1cccc(-c2ccc3nnc(SCC(=O)N4CCCC4)n3n2)c1	22	0	-15	-22	-1	-7
O=C(CCN1C(=O)/C(=C/c2cccs2)SC1=S)Nc1ccccn1	23	33	50*	-15	-9	-11
